From ChEMBL document CHEMBL2380293, “Design, synthesis, and biological evaluation of novel histone deacetylase 1 inhibitors through click chemistry” (Bioorg Med Chem Lett, 2013)
Calls of active or inactive are those of the source. The calls are words filed in the database; no cut-off is given here.

Assays:
Histone deacetylase 1 [1] = target: T1, Histone deacetylase 1 (Homo sapiens, UniProt Q13547); experiment: Inhibition of human recombinant HDAC1 incubated for 10 mins prior to substrate addition measured after 60 mins by spectrophotometric analysis
T1 sequence (Q13547 whole entry): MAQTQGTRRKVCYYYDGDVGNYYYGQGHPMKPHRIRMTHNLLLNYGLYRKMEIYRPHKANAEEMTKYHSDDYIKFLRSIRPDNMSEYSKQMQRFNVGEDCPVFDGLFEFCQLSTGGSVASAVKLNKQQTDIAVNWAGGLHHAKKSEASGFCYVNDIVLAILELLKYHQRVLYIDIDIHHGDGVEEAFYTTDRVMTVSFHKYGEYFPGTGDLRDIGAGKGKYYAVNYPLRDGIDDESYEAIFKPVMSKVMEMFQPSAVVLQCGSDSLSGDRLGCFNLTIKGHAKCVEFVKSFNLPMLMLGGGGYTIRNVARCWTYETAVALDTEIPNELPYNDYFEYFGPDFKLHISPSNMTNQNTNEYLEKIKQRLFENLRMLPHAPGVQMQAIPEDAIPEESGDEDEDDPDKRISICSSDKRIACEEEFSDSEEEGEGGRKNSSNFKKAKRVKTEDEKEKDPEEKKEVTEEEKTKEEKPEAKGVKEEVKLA

[2] = target: T2, Histone deacetylase 7 (Homo sapiens) (UniProt Q8WUI4); experiment: Inhibition of human recombinant HDAC7 at 10 uM incubated for 10 mins prior to substrate addition measured after 60 mins by spectrophotometric analysis
T2 sequence (whole entry): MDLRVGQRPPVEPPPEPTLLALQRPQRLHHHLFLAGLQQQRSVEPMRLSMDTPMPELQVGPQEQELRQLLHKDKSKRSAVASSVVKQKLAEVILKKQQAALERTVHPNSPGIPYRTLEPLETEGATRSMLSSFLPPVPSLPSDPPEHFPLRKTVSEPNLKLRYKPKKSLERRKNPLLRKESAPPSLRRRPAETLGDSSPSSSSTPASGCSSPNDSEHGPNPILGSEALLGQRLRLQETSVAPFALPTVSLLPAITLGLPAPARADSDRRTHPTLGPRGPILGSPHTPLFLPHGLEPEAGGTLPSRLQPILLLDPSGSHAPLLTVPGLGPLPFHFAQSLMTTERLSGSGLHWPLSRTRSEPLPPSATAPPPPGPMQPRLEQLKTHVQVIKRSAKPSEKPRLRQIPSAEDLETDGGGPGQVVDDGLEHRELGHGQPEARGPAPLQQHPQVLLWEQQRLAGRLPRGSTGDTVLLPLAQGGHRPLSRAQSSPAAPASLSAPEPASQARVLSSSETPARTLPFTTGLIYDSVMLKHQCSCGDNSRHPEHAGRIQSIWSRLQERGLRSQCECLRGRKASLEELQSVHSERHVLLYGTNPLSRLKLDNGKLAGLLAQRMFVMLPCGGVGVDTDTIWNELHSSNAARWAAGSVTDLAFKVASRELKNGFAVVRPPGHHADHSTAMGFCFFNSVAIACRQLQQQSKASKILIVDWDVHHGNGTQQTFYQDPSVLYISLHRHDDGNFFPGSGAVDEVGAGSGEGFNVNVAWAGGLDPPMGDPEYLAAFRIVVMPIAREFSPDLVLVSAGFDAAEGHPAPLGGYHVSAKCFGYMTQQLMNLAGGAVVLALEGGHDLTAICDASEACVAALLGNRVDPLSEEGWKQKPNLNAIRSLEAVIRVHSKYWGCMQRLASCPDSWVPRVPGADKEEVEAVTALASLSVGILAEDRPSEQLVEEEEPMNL
How it was run: (§1)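 Enzyme IC50 values are means of three experiments, with SAHA run as the positive control. Absence of activity was judged at 10 μM.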

HUVEC = experiment: Growth inhibition of HUVEC at 10 uM by MTT assay; assay type: functional, cell-based; settings: Homo sapiens
How it was run: (§2)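 MTT cell growth read-out, with SAHA as the positive control. GI50 values are means of three experiments. 10 μM was the concentration tested for scoring absence of activity.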

A549 [3] = experiment: Growth inhibition of human A549 cells at 10 uM by MTT assay; assay type: functional, cell-based; how it was run: as §2
A-431 [4] = experiment: Growth inhibition of human A431 cells by MTT assay; assay type: functional
BGC-823 [5] = experiment: Growth inhibition of human BGC823 cells at 10 uM by MTT assay; assay type: functional, cell-based; how it was run: as §2
HT-1080 [6] = experiment: Growth inhibition of human HT1080 cells at 10 uM by MTT assay; assay type: functional, cell-based; how it was run: as §2
DU-145 [7] = experiment: Growth inhibition of human DU145 cells at 10 uM by MTT assay; assay type: functional, cell-based; how it was run: as §2
HeLa = experiment: Growth inhibition of human HeLa cells at 10 uM by MTT assay; assay type: functional, cell-based; how it was run: as §2
HT-1080 [8] = experiment: Growth inhibition of human HT1080 cells by MTT assay; assay type: functional; settings: Homo sapiens, HT-1080; how it was run: as §2
DU-145 [9] = experiment: Growth inhibition of human DU145 cells by MTT assay; assay type: functional
A-431 [10] = experiment: Growth inhibition of human A431 cells at 10 uM by MTT assay; assay type: functional, cell-based; how it was run: as §2
BGC-823 [11] = experiment: Growth inhibition of human BGC823 cells by MTT assay; assay type: functional
Histone deacetylase 1 [12] = target: T1, Histone deacetylase 1; experiment: Inhibition of human recombinant HDAC1 at 10 uM incubated for 10 mins prior to substrate addition measured after 60 mins by spectrophotometric analysis; how it was run: as §1
A549 [13] = experiment: Growth inhibition of human A549 cells by MTT assay; assay type: functional

Question: What does the source list for `N#Cc1ccc(Cn2cc(CCCCC(=O)NO)nn2)cc1`?
Answer: IC50 (Histone deacetylase 1 [1]): 0.701 µM; inhibition [2]: inactive

Question: With `COc1cc(Br)c(Cn2cc(CCCCC(=O)NO)nn2)cc1OC` as the compound, how does the IC50 (Histone deacetylase 1 [1]) read?
Answer: 0.862 µM

Question: What about the “growth inhibition (GI)” value (HUVEC) of the same compound?
Answer: inactive

Question: And the “growth inhibition (GI)” value (A549 [3])?
Answer: inactive

Question: And the GI50 (A-431 [4])?
Answer: 17.3 µM

Question: What about the “growth inhibition (GI)” value (BGC-823 [5]) of the same compound?
Answer: inactive

Question: What about the inhibition [2] of the same compound?
Answer: inactive

Question: And the “growth inhibition (GI)” value (HT-1080 [6])?
Answer: inactive

Question: What about the “growth inhibition (GI)” value (DU-145 [7]) of the same compound?
Answer: inactive

Question: And the “growth inhibition (GI)” value (HeLa)?
Answer: inactive

Question: What does the source list for `Cc1ccc(Cn2cc(CCCCC(=O)NO)nn2)cc1`?
Answer: IC50 (Histone deacetylase 1 [1]): 0.44 µM; inhibition [2]: inactive

Question: Which results are given for `O=C(CCCCc1cn(Cc2ccc(F)c(Cl)c2)nn1)NO`?
Answer: IC50 (Histone deacetylase 1 [1]): 0.649 µM; growth inhibition (GI) (HUVEC): inactive; growth inhibition (GI) (A549 [3]): inactive; growth inhibition (GI) (BGC-823 [5]): inactive; inhibition [2]: inactive; GI50 (HT-1080 [8]): 10.2 µM; growth inhibition (GI) (DU-145 [7]): inactive; growth inhibition (GI) (HeLa): inactive

Question: Which results are given for `COc1cc(Cn2cc(CCCCC(=O)NO)nn2)cc(OC)c1`?
Answer: IC50 (Histone deacetylase 1 [1]): 0.252 µM; GI50 (DU-145 [9]): 7.89 µM; growth inhibition (GI) (HUVEC): inactive; growth inhibition (GI) (A549 [3]): inactive; GI50 (A-431 [4]): 6.8 µM; growth inhibition (GI) (BGC-823 [5]): inactive; inhibition [2]: inactive; GI50 (HT-1080 [8]): 8.04 µM; growth inhibition (GI) (HeLa): inactive

Question: What does the source list for `O=C(CCCCc1cn(Cc2ccc(Cl)cc2)nn1)NO`?
Answer: IC50 (Histone deacetylase 1 [1]): 2.21 µM; inhibition [2]: inactive

Question: What does the source list for `O=C(CCCCc1cn(Cc2ccc(C(F)(F)F)cc2)nn1)NO`?
Answer: IC50 (Histone deacetylase 1 [1]): 0.44 µM; inhibition [2]: inactive

Question: `O=C(CCCCc1cn(Cc2ccccc2Br)nn1)NO` was tested. Which IC50 (Histone deacetylase 1 [1]) did it give?
Answer: 3.58 µM

Question: And the “growth inhibition (GI)” value (A549 [3])?
Answer: inactive

Question: What about the “growth inhibition (GI)” value (BGC-823 [5]) of the same compound?
Answer: inactive

Question: What about the “growth inhibition (GI)” value (A-431 [10]) of the same compound?
Answer: inactive

Question: And the inhibition [2]?
Answer: inactive

Question: And the “growth inhibition (GI)” value (HT-1080 [6])?
Answer: inactive

Question: What about the “growth inhibition (GI)” value (DU-145 [7]) of the same compound?
Answer: inactive

Question: And the “growth inhibition (GI)” value (HeLa)?
Answer: inactive

Question: What does the source list for `O=C(CCCCc1cn(Cc2ccc(Oc3ccccc3)cc2)nn1)NO`?
Answer: IC50 (Histone deacetylase 1 [1]): 0.122 µM; GI50 (DU-145 [9]): 4.49 µM; growth inhibition (GI) (A549 [3]): inactive; GI50 (A-431 [4]): 9.03 µM; inhibition [2]: inactive; GI50 (HT-1080 [8]): 7.69 µM; GI50 (BGC-823 [11]): 7.77 µM; growth inhibition (GI) (HeLa): inactive

Question: Which results are given for `O=C(CCCCc1cn(Cc2cccc(Br)c2)nn1)NO`?
Answer: IC50 (Histone deacetylase 1 [1]): 0.396 µM; growth inhibition (GI) (HUVEC): inactive; growth inhibition (GI) (A549 [3]): inactive; growth inhibition (GI) (BGC-823 [5]): inactive; growth inhibition (GI) (A-431 [10]): inactive; inhibition [2]: inactive; GI50 (HT-1080 [8]): 6.65 µM; growth inhibition (GI) (DU-145 [7]): inactive; growth inhibition (GI) (HeLa): inactive

Question: `O=C(CCCCc1cn(Cc2c(Br)cc(Br)cc2Br)nn1)NO` was tested. Which inhibition [2] did it give?
Answer: inactive

Question: What about the inhibition (Histone deacetylase 1 [12]) of the same compound?
Answer: inactive

Question: `O=C(CCCCc1cn(Cc2ccc3c(c2)OCO3)nn1)NO` was tested. Which IC50 (Histone deacetylase 1 [1]) did it give?
Answer: 1.9 µM

Question: And the inhibition [2]?
Answer: inactive

Question: `O=C(CCCCn1cc(-c2ccccc2)nn1)NO` was tested. Which IC50 (Histone deacetylase 1 [1]) did it give?
Answer: 5.13 µM

Question: And the “growth inhibition (GI)” value (HUVEC)?
Answer: inactive

Question: And the GI50 (A549 [13])?
Answer: 7.69 µM

Question: What about the “growth inhibition (GI)” value (BGC-823 [5]) of the same compound?
Answer: inactive

Question: What about the “growth inhibition (GI)” value (A-431 [10]) of the same compound?
Answer: inactive

Question: And the “growth inhibition (GI)” value (HT-1080 [6])?
Answer: inactive

Question: What about the “growth inhibition (GI)” value (DU-145 [7]) of the same compound?
Answer: inactive

Question: What about the “growth inhibition (GI)” value (HeLa) of the same compound?
Answer: inactive

Question: What does the source list for `O=C(CCCCc1cn(Cc2ccccc2F)nn1)NO`?
Answer: IC50 (Histone deacetylase 1 [1]): 1.36 µM; inhibition [2]: inactive

Question: Which results are given for `O=C(CCCCc1cn(Cc2ccc(Br)cc2)nn1)NO`?
Answer: IC50 (Histone deacetylase 1 [1]): 1.6 µM; GI50 (DU-145 [9]): 7.91 µM; growth inhibition (GI) (A549 [3]): inactive; GI50 (A-431 [4]): 15.4 µM; growth inhibition (GI) (BGC-823 [5]): inactive; inhibition [2]: inactive; growth inhibition (GI) (HT-1080 [6]): inactive; growth inhibition (GI) (HeLa): inactive
